According to ChEMBL document CHEMBL2169833, “Solubility-driven optimization of phosphodiesterase-4 inhibitors leading to a clinical candidate” (J Med Chem, 2012):
In brackets after ≈: the same amount, converted by molar mass. Blank lines part the entries; values can stand above or below the compound they belong to.

Key:
[1] = system: Rattus norvegicus; experiment: Antiinflammatory activity in po dosed ovalbumin-sensitized Brown Norway rat assessed as inhibition of ovalbumin-induced eosinophil influx into BALF administered 2 hrs prior to ovalbumin-challenge measured after 24 hrs; assay type: functional
In short: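 Brown Norway rats were actively sensitized and dosed orally at 0.3, 1 or 3 mg/kg, or with vehicle PEG200:saline 1:1, 2 h before inhaled ovalbumin challenge. Saline-challenged rats served as controls. Eosinophils were counted in BAL fluid 24 h after challenge. Mean ± SEM, 5−10 animals per group. ED50 was estimated.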

[2] = system: Mustela putorius furo; experiment: Toxicity in ferret assessed as emesis at 0.075 to 4.8 mg/kg, po after 4 hrs; assay type: organism-based; set-up: dose 0.075-4.8 mg/kg, route oral; conditions: in vivo
[3] = system: Mus musculus; experiment: Antiinflammatory activity in po dosed BALB/c mouse assessed as inhibition of LPS-induced neutrophil influx into BALF administered 1 hr prior to LPS-challenge measured after 3 hrs; assay type: functional
In short: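 Mice were given vehicle (PEG200:saline 1:1) or compound orally at 1−30 mg/kg, 1 h before LPS challenge. The control group got vehicle with PBS challenge. Animals were killed 3 h after challenge. Pooled from two experiments, 6−15 mice per group. Mann−Whitney test versus vehicle/LPS animals.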

[4] = system: Rattus norvegicus; experiment: Half life in po dosed rat; assay type: ADME, organism-based; conditions: in vivo
In short: (§1)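 Rat PK after iv and po dosing, some compounds given as the potassium or sodium salt. Vehicle was PBS or 25/75 PEG200/PBS. Dose matched formulation strength: iv 1.05, 2.1 or 4.2 μmol/kg; po 2.1 or 4.2 μmol/kg. For some compounds iv and po used the same dose (2.1 or 4.2 μmol/kg).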

[5] = Thermodynamic aqueous solubility of the compound at pH 6.8; assay type: physicochemical; conditions: buffer, read-out: Therm_solubility
[6] = Clearance in iv dosed rat; assay type: ADME, organism-based; conditions: in vivo; in short: as §1
[7] = AUC total in po dosed rat; assay type: ADME, organism-based; conditions: plasma; in short: as §1
[8] = Tmax in po dosed rat; assay type: ADME, organism-based; conditions: in vivo; in short: as §1
[9] = Oral bioavailability in rat; assay type: ADME, organism-based; conditions: in vivo; in short: as §1
[10] = Cmax in po dosed rat; assay type: ADME, organism-based; set-up: route oral; conditions: in vivo; in short: as §1
[11] = Volume of distribution at steady state in iv dosed rat; assay type: ADME, organism-based; conditions: in vivo, read-out: Vdss; in short: as §1
[12] = molecular target: Phosphodiesterase 4 (Homo sapiens, UniProt P27815+Q08499+Q07343+Q08493); experiment: Inhibition of PDE4 in human PBMC assessed as inhibition of LPS-induced TNFalpha production incubated for 10 mins prior to LPS-challenge measured after 20 hrs by sandwich ELISA
In short: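 Human PBMC were isolated from normal donors by Ficoll−Hypaque and grown at 1 × 10⁶ cells/mL in RPMI1640 with 10% FCS. Compound was preincubated 10 min, then LPS added (10 ng/mL, stock added). Cells were incubated 20 h at 37 °C in 5% CO₂. Supernatant TNF-α was measured by sandwich ELISA at OD405 (sensitivity ~10 pg/mL). IC50 came from inhibition curves.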

[13] = Thermodynamic solubility of the compound at pH 1; assay type: physicochemical; conditions: buffer
[14] = system: Rattus norvegicus; experiment: (§2) AUC total in rat at 2.1 umol/kg, po; assay type: ADME, organism-based, Plasma; conditions: in vivo; in short: as §1
[15] = Volume of distribution at steady state in rat at 2.1 umol/kg, iv; assay type: ADME, organism-based; conditions: in vivo, read-out: Vdss; in short: as §1
[16] = Cmax in rat at 2.1 umol/kg, po; assay type: ADME, organism-based; set-up: dose 2.1 umol/kg, route oral; conditions: in vivo; in short: as §1
[17] = Half life in rat at 2.1 umol/kg, po; assay type: ADME, organism-based; conditions: in vivo; in short: as §1
[18] = system: Rattus norvegicus; experiment: (§3) Oral bioavailability in rat at 2.1 umol/kg; assay type: ADME, organism-based; conditions: in vivo; in short: as §1
[19] = molecular target: 3',5'-cyclic-AMP phosphodiesterase 4B (Homo sapiens, UniProt Q07343); experiment: Inhibition of human PDE4B-mediated [3H]CAMP hydrolysis after 30 to 60 mins by scintillation proximity assay
3',5'-cyclic-AMP phosphodiesterase 4B, sequence (Q07343 whole entry): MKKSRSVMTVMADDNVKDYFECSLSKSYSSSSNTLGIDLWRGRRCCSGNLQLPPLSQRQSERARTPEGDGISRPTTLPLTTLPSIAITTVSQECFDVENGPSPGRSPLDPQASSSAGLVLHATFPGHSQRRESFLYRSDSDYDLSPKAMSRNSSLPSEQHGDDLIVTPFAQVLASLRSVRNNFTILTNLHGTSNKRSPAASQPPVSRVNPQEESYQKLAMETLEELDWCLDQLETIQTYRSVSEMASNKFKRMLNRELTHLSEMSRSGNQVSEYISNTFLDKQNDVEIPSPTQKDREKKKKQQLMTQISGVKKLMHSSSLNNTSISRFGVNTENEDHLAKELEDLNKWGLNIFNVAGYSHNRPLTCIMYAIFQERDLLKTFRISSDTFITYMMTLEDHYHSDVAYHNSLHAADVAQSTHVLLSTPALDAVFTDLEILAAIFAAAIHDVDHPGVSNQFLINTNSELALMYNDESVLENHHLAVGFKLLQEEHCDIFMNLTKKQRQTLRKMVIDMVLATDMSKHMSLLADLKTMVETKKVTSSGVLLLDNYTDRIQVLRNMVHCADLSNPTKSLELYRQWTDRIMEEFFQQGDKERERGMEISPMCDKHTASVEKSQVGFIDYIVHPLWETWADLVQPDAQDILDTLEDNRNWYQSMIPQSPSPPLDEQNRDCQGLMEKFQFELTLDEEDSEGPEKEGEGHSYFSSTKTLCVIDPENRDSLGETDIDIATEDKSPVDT
In short: (§4)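 Enzyme was diluted in 10 mM Tris-HCl pH 7.5 with 1 mM EDTA to give 10–30% substrate hydrolysis. Substrate was [3H]-cAMP (0.1 μCi) with 1 μM cAMP. Inhibitors were tested at 10 concentrations with 1% DMSO, 30−60 min at room temperature, stopped with PDE SPA beads and counted. IC50 came from curves. Mean of ≥2 experiments in duplicate, SEM where n ≥ 3.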

[20] = molecular target: 3',5'-cyclic-AMP phosphodiesterase 4D (Homo sapiens, UniProt Q08499); experiment: Inhibition of human PDE4D-mediated [3H]CAMP hydrolysis after 30 to 60 mins by scintillation proximity assay; in short: as §4
3',5'-cyclic-AMP phosphodiesterase 4D, sequence (Q08499 whole entry): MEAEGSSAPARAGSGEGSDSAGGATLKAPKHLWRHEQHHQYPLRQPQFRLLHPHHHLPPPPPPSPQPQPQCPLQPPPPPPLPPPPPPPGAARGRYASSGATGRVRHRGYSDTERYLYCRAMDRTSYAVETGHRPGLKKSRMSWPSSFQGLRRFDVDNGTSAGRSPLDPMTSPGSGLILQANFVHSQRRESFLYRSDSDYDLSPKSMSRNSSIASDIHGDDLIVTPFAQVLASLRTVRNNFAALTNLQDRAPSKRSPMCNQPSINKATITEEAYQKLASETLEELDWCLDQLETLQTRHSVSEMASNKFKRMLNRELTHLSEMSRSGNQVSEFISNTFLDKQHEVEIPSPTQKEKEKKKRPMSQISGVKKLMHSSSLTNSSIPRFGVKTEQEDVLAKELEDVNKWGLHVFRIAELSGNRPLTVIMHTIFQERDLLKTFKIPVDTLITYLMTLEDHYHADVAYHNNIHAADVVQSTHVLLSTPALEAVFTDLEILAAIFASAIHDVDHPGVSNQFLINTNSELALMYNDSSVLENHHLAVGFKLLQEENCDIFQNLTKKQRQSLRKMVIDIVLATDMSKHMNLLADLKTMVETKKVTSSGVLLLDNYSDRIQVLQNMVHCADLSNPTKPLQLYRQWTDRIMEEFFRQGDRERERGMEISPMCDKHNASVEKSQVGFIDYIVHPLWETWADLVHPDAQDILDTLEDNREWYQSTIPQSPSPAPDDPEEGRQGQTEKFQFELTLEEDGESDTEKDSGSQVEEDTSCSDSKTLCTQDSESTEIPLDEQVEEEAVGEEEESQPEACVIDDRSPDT

[21] = molecular target: 3',5'-cyclic-AMP phosphodiesterase 4A (Homo sapiens, UniProt P27815); experiment: Inhibition of human PDE4A-mediated [3H]CAMP hydrolysis after 30 to 60 mins by scintillation proximity assay; in short: as §4
3',5'-cyclic-AMP phosphodiesterase 4A, sequence (P27815 whole entry): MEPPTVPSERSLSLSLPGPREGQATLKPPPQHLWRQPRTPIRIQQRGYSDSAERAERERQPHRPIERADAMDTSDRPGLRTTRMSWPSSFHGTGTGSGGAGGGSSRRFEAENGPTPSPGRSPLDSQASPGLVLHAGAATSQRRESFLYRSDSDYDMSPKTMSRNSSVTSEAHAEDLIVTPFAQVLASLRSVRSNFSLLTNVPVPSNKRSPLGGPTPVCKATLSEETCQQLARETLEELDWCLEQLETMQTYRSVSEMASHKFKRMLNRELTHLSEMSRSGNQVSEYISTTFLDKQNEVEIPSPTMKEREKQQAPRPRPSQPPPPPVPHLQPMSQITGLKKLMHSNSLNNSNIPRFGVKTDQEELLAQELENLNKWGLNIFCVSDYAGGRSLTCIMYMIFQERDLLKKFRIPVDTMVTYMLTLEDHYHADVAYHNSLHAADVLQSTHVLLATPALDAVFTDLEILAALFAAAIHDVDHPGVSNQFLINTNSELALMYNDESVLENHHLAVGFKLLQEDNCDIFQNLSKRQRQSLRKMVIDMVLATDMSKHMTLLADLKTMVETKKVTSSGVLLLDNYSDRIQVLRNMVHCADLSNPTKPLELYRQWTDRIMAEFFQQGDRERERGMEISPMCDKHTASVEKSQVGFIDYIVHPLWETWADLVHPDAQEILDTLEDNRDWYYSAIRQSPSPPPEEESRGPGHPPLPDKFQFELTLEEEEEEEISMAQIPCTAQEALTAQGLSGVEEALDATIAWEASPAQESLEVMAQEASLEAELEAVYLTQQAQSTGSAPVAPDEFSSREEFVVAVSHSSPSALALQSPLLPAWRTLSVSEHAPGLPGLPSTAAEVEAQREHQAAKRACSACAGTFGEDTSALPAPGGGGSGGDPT

[22] = as §2; assay type: ADME, organism-based, Plasma; conditions: plasma, 2.1 umol/kg; in short: as §1
[23] = Clearance in rat at 1.05 umol/kg, iv; assay type: ADME, organism-based; conditions: in vivo; in short: as §1
[24] = Tmax in rat at 2.1 umol/kg, po; assay type: ADME, organism-based; conditions: in vivo; in short: as §1
[25] = Volume of distribution at steady state in rat at 1.05 umol/kg, iv; assay type: ADME, organism-based; conditions: in vivo, read-out: Vdss; in short: as §1
[26] = as §3; assay type: ADME, organism-based; conditions: in vivo, 2.1 umol/kg; in short: as §1
[27] = system: Rattus norvegicus; experiment: AUC total in rat at 4.2 umol/kg, po; assay type: ADME, organism-based, Plasma; conditions: in vivo; in short: as §1
[28] = system: Rattus norvegicus; experiment: Oral bioavailability in rat at 4.2 umol/kg; assay type: ADME, organism-based; conditions: in vivo; in short: as §1
[29] = Tmax in rat at 4.2 umol/kg, po; assay type: ADME, organism-based; conditions: in vivo; in short: as §1
[30] = Half life in rat at 4.2 umol/kg, po; assay type: ADME, organism-based; conditions: in vivo; in short: as §1
[31] = AUC total in ferret at 3.42 umol/kg, ig; assay type: ADME, organism-based, Mustela putorius furo; conditions: plasma, po
In short: (§5)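 Ferret PK after intragastric dosing as a solution in PEG200/saline (50/50, v/v) at 3.42 μmol/kg, with one compound at 2.98 μmol/kg. Plasma levels were measured. Detection limits were 0.5 μM for roflumilast and <0.02 μM for its N-oxide metabolite.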

[32] = Cmax in ferret at 3.42 umol/kg, ig; assay type: ADME, organism-based, Mustela putorius furo; set-up: dose 3.42 umol/kg, route intragastric; conditions: in vivo, po; in short: as §5
[33] = Tmax in ferret at 3.42 umol/kg, ig; assay type: ADME, organism-based, Mustela putorius furo; conditions: in vivo, po; in short: as §5
[34] = Half life in ferret at 3.42 umol/kg, ig; assay type: ADME, organism-based, Mustela putorius furo; conditions: in vivo, po; in short: as §5

SMILES: O=C(Nc1c(Cl)cncc1Cl)c1ccc(OC(F)F)c(OCC2CC2)c1 [ROFLUMILAST]
ED50 [1]: 0.74 mg/kg
Activity [2]: Toxic
ED50 [3]: 12.4 mg/kg

SMILES: O=C([O-])[C@H]1CC[C@H](c2cc3cccnc3c(-c3cccc(F)c3)n2)CC1.[K+]
AUC [14]: 4408 µM·min
Vd [15]: 0.09 L/kg
Cmax [16]: 4.6 µM
half-life [17]: 9 h
F [18]: 52%

SMILES: O=C(O)[C@H]1CC[C@H](c2cc3cccnc3c(-c3cccc(OC(F)(F)F)c3)n2)CC1 [listing 1 of 2 here]
inhibition [1]: Dose-dependent effect

SMILES: O=C([O-])[C@H]1CC[C@H](c2cc3cccnc3c(-c3cccc(OC(F)(F)F)c3)n2)CC1.[K+]
AUC [22]: 84 µM·h
clearance [23]: 0.65 mL/min/kg
Tmax [24]: 7.42 h
Vd [25]: 0.36 L/kg
Cmax [16]: 3.6 µM
half-life [17]: 29 h
bioavailability [26]: 107%

SMILES: O=C([O-])C1CCN(c2cc3cccnc3c(-c3cccc(F)c3)n2)CC1.[Na+]
AUC [27]: 3919 µM·min
F [28]: 70%
Vd [15]: 0.24 L/kg
Tmax [29]: 2.88 h
half-life [30]: 17 h

Continued, in another order:

t1/2 [4]: 12 h
solubility thermodynamic [5]: 2 µg/mL (≈ 5.43 µM)
clearance [6]: 2.34 mL/min/kg
AUC [7]: 8.72 µM·h
Tmax [8]: 3.5 h
bioavailability [9]: 8%
Cmax [10]: 2.4 µM
Vd [11]: 0.37 L/kg
IC50 [12]: 67.6 nM
Therm_solubility [13]: 0.04 µg/mL
SMILES: O=C(O)c1ccc(-c2cc3cccnc3c(-c3ccc4nonc4c3)n2)cc1

IC50 [19]: 1330 nM
solubility thermodynamic [5]: 378 µg/mL (≈ 996 µM)
IC50 [20]: 51 nM
IC50 [21]: 587 nM
SMILES: CSc1cccc(-c2nc(N3CCC(C(=O)O)CC3)cc3cccnc23)c1

IC50 [19]: 615 nM
solubility thermodynamic [5]: > 1000 µg/mL
IC50 [20]: 45 nM
IC50 [12]: 1930 nM
IC50 [21]: 537 nM
SMILES: COc1cccc(-c2nc(N3CCC(C(=O)O)CC3)cc3cccnc23)c1

IC50 [19]: 1330 nM
solubility thermodynamic [5]: > 4000 µg/mL
IC50 [20]: 51 nM
IC50 [12]: 769 nM
IC50 [21]: 587 nM
SMILES: O=C(O)C1CCN(c2cc3cccnc3c(-c3cccc(F)c3)n2)CC1

AUC [31]: 49.7 µM·h
IC50 [19]: 43 nM
solubility thermodynamic [5]: 6 µg/mL (≈ 14.4 µM)
Cmax [32]: 10.5 µM
IC50 [20]: 24 nM
Tmax [33]: 1.75 h
IC50 [12]: 52 nM
half-life [34]: 1.87 h
IC50 [21]: 107 nM
SMILES: O=C(O)[C@H]1CC[C@H](c2cc3cccnc3c(-c3cccc(OC(F)(F)F)c3)n2)CC1 [listing 2 of 2 here]
ED50 [1]: 2 mg/kg
Activity [2]: Non-toxic
